Source: ChEMBL document CHEMBL2016555, “4-Methoxy-N-[2-(trifluoromethyl)biphenyl-4-ylcarbamoyl]nicotinamide: A Potent and Selective Agonist of S1P1” (ACS Med Chem Lett, 2011)
In brackets after ≈: the same amount, converted by molar mass.

Key:
[1] = target: T1, Sphingosine 1-phosphate receptor 1 (Homo sapiens, UniProt P21453); experiment: Agonist activity at human S1P1 expressed in U2OS cells coexpressing eGFP assessed as receptor internalization after 1 hr by microscopic analysis relative to 1-(4-(6-benzylbenzofuran-2-yl)-3-fluorobenzyl)azetidine-3-carboxylic acid; type: functional, cell-based
T1 sequence (P21453 whole entry, the tested form may be a part): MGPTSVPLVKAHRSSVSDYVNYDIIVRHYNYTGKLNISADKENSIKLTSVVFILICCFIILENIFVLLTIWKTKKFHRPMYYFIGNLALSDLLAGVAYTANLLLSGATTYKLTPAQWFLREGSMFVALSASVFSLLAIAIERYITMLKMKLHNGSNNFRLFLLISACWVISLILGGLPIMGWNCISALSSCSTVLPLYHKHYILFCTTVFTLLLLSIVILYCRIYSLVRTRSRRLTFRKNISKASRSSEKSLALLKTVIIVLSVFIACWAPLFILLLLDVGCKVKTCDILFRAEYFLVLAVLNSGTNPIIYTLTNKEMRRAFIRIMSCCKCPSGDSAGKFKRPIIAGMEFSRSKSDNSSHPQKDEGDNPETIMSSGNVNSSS
Method in brief: (§1)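 Human S1P1–eGFP fusion protein expressed in U2OS cells; agonism read as receptor internalization; EC50 derived, efficacy expressed relative to 1-(4-(6-benzylbenzofuran-2-yl)-3-fluorobenzyl)azetidine-3-carboxylic acid at 1.0 μM.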

[2] = Intrinsic clearance in rat liver microsomes after 30 mins; type: ADME, Microsome; details: read-out: CLH
[3] = Solubility of the compound in phosphate buffer saline at pH 7.4; type: physicochemical; details: phosphate buffered saline
[4] = Solubility of the compound in simulated intestinal fluid; type: physicochemical
[5] = target: T1, Sphingosine 1-phosphate receptor 1; experiment: Agonist activity at human S1P1 expressed in U2OS cells coexpressing eGFP assessed as receptor internalization after 1 hr by microscopic analysis; type: functional, cell-based; method in brief: as §1
Rattus norvegicus = experiment: Immunosuppressive activity in Lewis rat assessed as change in peripheral lymphocyte count at 1 mg/kg, po after 24 hrs relative to vehicle treated control; type: functional
Method in brief: (§2)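 Female Lewis rats (N = 5/group) given one oral dose of 1 mg/kg (20% captisol, 1% HPMC, 1% pluronic F68, pH 2.1 with MSA); blood lymphocyte count and total plasma compound measured at 24 h; POC vs vehicle, ANOVA/Dunnett's test.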

[6] = Efflux ratio of apparent permeability across pig LLC-PK1 cells; type: ADME, cell-based, Sus scrofa
Method in brief: (§3)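 Permeability across porcine proximal tubule LLC-PK1 cell monolayers; apparent permeability (Papp) and efflux ratio determined.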

[7] = Apparent permeability across pig LLC-PK1 cells; type: ADME, cell-based, Sus scrofa; method in brief: as §3
[8] = Plasma concentration in Lewis rat at 1 mg/kg, po at 24 hrs; type: ADME, organism-based; design: dose 1 mg/kg, route oral; details: Lewis, plasma; method in brief: as §2
[9] = Solubility of the compound in 0.01 M aqueous HCl; type: physicochemical

Compound | Efficacy [1] | microsomal CLint [2] | solubility [3] | solubility [4] | EC50 [5] | efflux ratio [6] | Papp [7] | concentration at 24 h [8] | solubility [9] | Activity (Rattus norvegicus)
COc1ccccc1C(=O)NC(=O)Nc1ccc(-c2ccccc2)c(C(F)(F)F)c1 | 110% | 15 µL/min/mg | < 1 µg/mL | 23 µg/mL (≈ 55.5 µM) | 68 nM |  | < 1 ×10⁻⁶ cm/s | 4.9 ng/mL | < 1 µg/mL | -20%
COc1ccccc1C(=O)NC(=O)Nc1ccc(N2CCCCC2)c(Cl)c1 | 120% | 36 µL/min/mg | < 1 µg/mL | 8.5 µg/mL (≈ 21.9 µM) | 230 nM |  | < 1 ×10⁻⁶ cm/s |  | 3.6 µg/mL (≈ 9.28 µM) | 

Now those with a lower EC50 [5], led by results:

Efficacy [1] | microsomal CLint [2] | solubility [3] | solubility [4] | EC50 [5] | efflux ratio [6] | Papp [7] | concentration at 24 h [8] | solubility [9] | Compound | Activity (Rattus norvegicus)
110% | 15 µL/min/mg | 19 µg/mL (≈ 45.7 µM) | 8.5 µg/mL (≈ 20.5 µM) | 13 nM | 1.1 | 7.4 ×10⁻⁶ cm/s | 13 ng/mL | 28 µg/mL (≈ 67.4 µM) | COc1ccccc1C(=O)NC(=O)Nc1ccc(-c2ccccn2)c(C(F)(F)F)c1 | -14%
83% | 25 µL/min/mg | < 1 µg/mL | 2.2 µg/mL (≈ 5.04 µM) | 6.8 nM |  | < 1 ×10⁻⁶ cm/s | 1 ng/mL | < 1 µg/mL | COc1ccccc1C(=O)NC(=O)Nc1ccc(OCC(F)(F)F)c(C(F)(F)F)c1 | 4%
120% | < 14 µL/min/mg | < 1 µg/mL | 24 µg/mL (≈ 61.8 µM) | 5.4 nM | 1 | 1.2 ×10⁻⁶ cm/s | 7 ng/mL | < 1 µg/mL | COc1ccccc1C(=O)NC(=O)Nc1ccc(-c2ccccc2)c(C(C)C)c1 | 3%
